For data set [1], the target named is T1, PRMT1 (Rattus norvegicus, UniProt Q63009). Kind of data set: radiometric P81 filter binding assay, PRMT1. Particulars: for inhibition at 20 µM: read-out: inhibition of PRMT1. It counts as biochemical.
In another data set the target is PRMT5 (Homo sapiens, UniProt O14744). The data set is described as follows: radiometric P81 filter binding assay, PRMT5. The data set is classed as biochemical. Particulars: initial screening at 20 μM compound. The gist of the method: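 HA-PRMT5 was co-expressed with WDR77 in HEK293T cells and purified on HA-peptide agarose by peptide elution. Reactions at 30 °C used 50 mM HEPES pH 8.0, 50 mM NaCl, 1 mM EDTA, 0.5 mM DTT, with 0.5 μM [3H]SAM and 1 μM H4(1–20) peptide. Test compound at 20 μM was preincubated with enzyme and [3H]SAM for 5 min at room temperature, then peptide was added to start the reaction. Mixtures were spotted on P81 paper, washed with 50 mM NaHCO3 pH 9.0, and counted by scintillation. Controls lacked inhibitor, or both peptide and inhibitor.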

In the next data set the test system is MOLM-13 cells. Kind of data set: CellTiter-Glo cell viability, MOLM-13 cells. The data set is classed as cell-based. Particulars: 20 μM, compared with HEL, Jurkat, HL-60. The gist of the method: (§1)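 Leukemia cell lines were grown in RPMI plus 10% FBS and seeded at 1000–1500 cells per well. Cultures received 20 μM test compound or an equal amount of DMSO. CellTiter-Glo reagent was added at 0, 24, 48 and 72 h after treatment, and luminescence was read. Viability is expressed as viable cells in the treated group as a percentage of the DMSO control.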

The next data set concerns CHRF-288-11 cells. Kind of data set: CellTiter-Glo cell viability, CHRF-288-11 cells. The data set is classed as cell-based. Particulars: 20 μM, compared with HEL, Jurkat, HL-60. The gist of the method: as §1
(ATP-based viability assays read luminescence as a measure of living cells.)

Data set [2] deals with T1, PRMT1. Kind of data set: competitive fluorescence anisotropy binding assay. Particulars: 524 nm, 0.2 μM H4-FL, 2.0 μM PRMT1, increasing compound concentration. The gist of the method: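 Recombinant His6-PRMT1 was expressed in E. coli BL21(DE3) and Ni-NTA purified. 0.2 μM fluorescein-H4(1–20) and 2 μM PRMT1 were mixed, then test compound was titrated in until anisotropy levelled off. Excitation was 498 nm and emission 524 nm. Anisotropy from several scans was plotted against inhibitor concentration.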
(In fluorescence polarisation assays a small probe gives low polarisation when free and higher when bound to something large.)

Data set [3] concerns the target T1, PRMT1. The data set is described as follows: steady-state kinetic analysis of PRMT1 inhibition. Particulars: for Ki: Kis. It counts as biochemical.
The subject of the next data set is CMY cells. Kind of data set: CellTiter-Glo cell viability, CMY cells. Particulars: 20 μM, compared with HEL, Jurkat, HL-60. It counts as cell-based. Summed up: as §1
The test system of a further data set is HEL cells. The data set is described as follows: CellTiter-Glo cell viability, HEL cells. It counts as cell-based. Particulars: HEL cells (JAK2V617F), 20 μM, 3 days. The gist of the method:
as §1

The test system of data set [4] is intracellular PRMT1 activity (GFP-ALY methylation) in 293T cells. Kind of data set: GFP-ALY methylation in 293T cells. It counts as cell-based, human. The gist of the method: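 A stable 293T line expressing GFP-ALY, kept in DMEM plus 10% FBS, was exposed to 20 μM test compound for 15 h. Cells were lysed on ice for 30 min in H buffer (150 mM NaCl, 20 mM Tris pH 7.8, 1% NP-40, phosphatase/protease inhibitors, 1 mM DTT) and cleared at 12000g for 20 min. GFP-ALY was pulled down on GFP antibody beads and analysed by SDS–PAGE and ASYM24 Western blot with chemiluminescence detection.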

A further data set concerns leukemia cell lines. Kind of data set: CellTiter-Glo cell viability, panel of leukemia cell lines. Particulars: 10 different leukemia cell lines, 20 μM, 3 consecutive days. It counts as cell-based.
Where [5] appears, read: varied H4-20, [3H]AdoMet fixed at 3 μM.

T1 sequence (Q63009 whole entry): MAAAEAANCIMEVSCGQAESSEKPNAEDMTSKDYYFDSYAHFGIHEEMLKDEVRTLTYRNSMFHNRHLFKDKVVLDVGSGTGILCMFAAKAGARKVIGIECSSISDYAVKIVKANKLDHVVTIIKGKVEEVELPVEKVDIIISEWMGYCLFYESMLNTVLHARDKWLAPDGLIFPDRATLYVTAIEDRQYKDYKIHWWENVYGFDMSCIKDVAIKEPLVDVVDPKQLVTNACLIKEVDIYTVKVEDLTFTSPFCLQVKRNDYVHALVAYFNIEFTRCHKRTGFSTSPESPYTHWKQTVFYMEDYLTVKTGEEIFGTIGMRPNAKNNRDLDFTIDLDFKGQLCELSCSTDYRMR
Chain of PRMT5 (O14744 whole entry, species assumed): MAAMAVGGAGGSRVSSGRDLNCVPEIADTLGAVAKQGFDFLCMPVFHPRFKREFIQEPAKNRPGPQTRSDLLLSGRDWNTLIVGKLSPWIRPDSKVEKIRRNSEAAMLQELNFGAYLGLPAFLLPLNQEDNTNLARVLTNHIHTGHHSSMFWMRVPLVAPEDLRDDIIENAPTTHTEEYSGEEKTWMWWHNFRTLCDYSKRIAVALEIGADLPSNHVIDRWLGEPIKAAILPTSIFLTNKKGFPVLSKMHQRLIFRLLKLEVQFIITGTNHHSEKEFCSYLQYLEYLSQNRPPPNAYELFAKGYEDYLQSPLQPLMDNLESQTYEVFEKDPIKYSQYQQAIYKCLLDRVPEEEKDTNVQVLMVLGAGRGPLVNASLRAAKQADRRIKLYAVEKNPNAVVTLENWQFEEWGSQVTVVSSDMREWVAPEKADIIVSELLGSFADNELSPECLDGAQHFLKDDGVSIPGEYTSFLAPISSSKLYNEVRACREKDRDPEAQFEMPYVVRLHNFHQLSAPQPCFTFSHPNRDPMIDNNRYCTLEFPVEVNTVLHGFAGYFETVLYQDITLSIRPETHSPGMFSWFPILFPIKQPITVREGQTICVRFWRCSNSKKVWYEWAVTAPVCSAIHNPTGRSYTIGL
Chain of PRMT5 (Q9BQA1 whole entry partner, species assumed): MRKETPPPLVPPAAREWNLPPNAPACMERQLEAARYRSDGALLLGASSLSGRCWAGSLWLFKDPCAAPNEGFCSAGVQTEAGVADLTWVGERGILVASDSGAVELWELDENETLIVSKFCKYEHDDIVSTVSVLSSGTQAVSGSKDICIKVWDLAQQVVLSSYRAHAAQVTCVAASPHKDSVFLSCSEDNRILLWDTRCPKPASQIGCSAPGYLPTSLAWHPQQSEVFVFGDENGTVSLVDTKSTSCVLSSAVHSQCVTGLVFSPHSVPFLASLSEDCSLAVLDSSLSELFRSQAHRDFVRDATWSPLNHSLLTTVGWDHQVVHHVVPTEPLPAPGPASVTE

On to `N=C(N)c1ccc(-c2ccc(-c3ccc(C(=N)N)c(F)c3)o2)cc1F` [Compound 21], for which the “inhibition of PRMT1” value on PRMT1 [1] (initial screening at 20 μM compound) is given as “very weak activity”. Moreover, the “inhibition of PRMT5” value on PRMT5 is “very weak activity”.
In general, inhibition refers to the change of the read-out against control, counted positive when it falls. For orientation: Ki means a dissociation constant, usually derived from enzyme kinetics or from competition with a known ligand. The low end stands for higher affinity, the high end for lower affinity. For the compound `N=C(N)c1ccc(-c2ccc(-c3ccc(C(=N)N)cc3)o2)cc1` [Compound 1, 2,5-bis(4-amidinophenyl)furan], the “sensitivity of cell growth versus other cell lines” value in the data set on MOLM-13 cells, in the data set on CHRF-288-11 cells and with CMY cells was “more sensitive” each time. For the same compound, the “fluorescence anisotropy plateau of H4-FL and PRMT1 mixture” value on PRMT1 [2] was “about 0.055”. For the same compound, at PRMT1 [1], the inhibition at 20 µM is greater than 75%. The inhibition constant Ki worked out at 2.6 µM on PRMT1 [3] (setting [5]) and 16 µM at PRMT1 [3] (varied [3H]SAM, H4-20 fixed at 15 μM). Also, the “Kis smaller than Kii” value on PRMT1 [3] (varied H4-20) is given as “about 14 fold”. This compound had a Kii at PRMT1 [3] (setting [5]) of 38 µM. Besides, the cell growth result is on record as “except HEL cells” in the data set on HEL cells and “inhibited cell growth for most of the leukemia cell lines” in the data set on leukemia cell lines. Besides, the “level of methylated GFP-ALY protein” value in data set [4] (293T cells, 20 μM, 15 h, ASYM24 antibody) is reported as “significantly reduced”. In [4] (inferred from inhibition of cellular PRMT1 activity in 293T cells), the cell membrane permeability result is reported as “permeable to cell membrane”.
Turning to `N=C(N)c1ccc(-c2ccc(-c3ccc(OCCCCCCCCOc4ccc(-c5ccc(-c6ccc(C(=N)N)cc6)o5)cc4)cc3)o2)cc1` [Compound 2], the inhibition at 20 µM at PRMT1 [1] was greater than 85%.

(Values after paper PMC3983339 (Journal of Medicinal Chemistry, 2014).)
